Reference: ChEMBL document CHEMBL1135644, “Effect of spermine conjugation on the cytotoxicity and cellular transport of acridine” (J Med Chem, 2002)
pIC50, pKi: −log10 of the molar value.

How the values were obtained:
Nucleic Acid = assay: Drug concentration required to produce 50% inhibition of fluorescence bound ethidium to CT-DNA (1.26:1) (+/-SEM 5%); assay type: functional; settings: Bos taurus
Method in brief: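 Ethidium displacement: 1 μM CT-DNA with 1.26 μM ethidium bromide; conjugate stock added serially. Fluorescence was read at excitation 546 nm and emission 595 nm. The value is the conjugate concentration cutting DNA-bound ethidium fluorescence by 50%. Mean of three determinations (±5%).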

L1210 [1] = assay: In vitro 50% cell growth inhibition by the compound in L1210 cells with 5 mM DFMO addition; assay type: functional, cell-based; settings: Mus musculus
Method in brief: (§1)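 L1210 cells were seeded at 5 × 10^4 cells/mL, and conjugate plus 5 mM DFMO were added at seeding with 2 mM aminoguanidine present. After 48 h, growth was read by MTT at 540 nm relative to DFMO-only controls.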

CHO-MG [2] = assay: In vitro 50% cell growth inhibition by the compound in CHO-MG cells; assay type: functional, cell-based; settings: Cricetulus griseus
Method in brief: (§2)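 CHO or CHO-MG cells were trypsinized and plated singly at 2 × 10^3 cells/mL in RPMI 1640/10% FCS with 2 mM aminoguanidine (proline for CHO-MG). Conjugates were added after overnight incubation, with 48 h exposure. Growth was read by MTT formazan absorbance at 540 nm relative to untreated controls. The value is the concentration giving 25% or 50% growth inhibition.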

L1210 [3] = assay: Cellular uptake of conjugates in L1210 cells (control) at a concentration of 10 uM (+/-15% SEM); assay type: functional, cell-based; settings: Mus musculus
Method in brief: (§3)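 L1210 cells were seeded at 2 × 10^5 cells/mL with conjugate added at seeding, in medium containing 2 mM aminoguanidine, and cultured 24 h. Washed cells were extracted in 0.2 N HClO4/2 M NaCl for 16 h at 4 °C. Intracellular conjugate was quantified by fluorimetry and expressed as nmol/mg protein. Mean of three determinations (±15%).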

[4] = Ratio of cellular uptake in CHO cells to that of CHO-MG cells at 1.25 uM; assay type: functional
L1210 [5] = assay: Cellular uptake of conjugates in L1210 cells pretreated with 5 mM DFMO at a concentration of 10 uM (+/-15% SEM); assay type: functional, cell-based; settings: Mus musculus
Method in brief: (§4)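 L1210 cells were seeded at 10^5 cells/mL in medium with 5 mM DFMO, and conjugates were added 24 h later. Cells were harvested after a further 24 h, extracted in 0.2 N HClO4/2 M NaCl and assayed by fluorimetry, expressed per mg protein. Mean of three determinations (±15%).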

[6] = Ratio of cellular uptake in CHO cells to that of CHO-MG cells at 10 uM; assay type: functional
CHO [7] = assay: Cellular uptake of conjugates in CHO cells at a concentration of 1.25 uM (+/-15% SEM); assay type: functional, cell-based; settings: Cricetulus griseus
Method in brief: (§5)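 Conjugates added 24 h after seeding (1 × 10^5 cells/mL, RPMI 1640 with 10% FCS and 2 mM aminoguanidine; proline added for CHO-MG) and left for 24 h. Cells were washed in 0.14 M NaCl, sonicated in 0.2 N HClO4/2 M NaCl and held 16 h at 4 °C. Conjugate in the supernatant was measured by fluorimetry against standards and expressed per mg protein (Folin). Mean of three determinations (±15%).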

L1210 [8] = assay: In vitro 50% cell growth inhibition by the compound in L1210 cells; assay type: functional, cell-based; settings: Mus musculus
Method in brief: (§6)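 L1210 cells were seeded at 5 × 10^4 cells/mL with conjugate added at seeding, in medium with 2 mM aminoguanidine, for 48 h exposure. Growth was measured by MTT absorbance at 540 nm relative to untreated controls.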

CHO [9] = assay: In vitro 50% cell growth inhibition by the compound in CHO cells; assay type: functional, cell-based; settings: Cricetulus griseus; method in brief: as §2
L1210 [10] = assay: In vitro 25% cell growth inhibition by the compound in L1210 cells; assay type: functional; settings: Mus musculus; method in brief: as §6
CHO-MG [11] = assay: Cellular uptake of conjugates in CHO-MG cells at a concentration of 1.25 uM (+/-15% SEM); assay type: functional, cell-based; method in brief: as §5
L1210 [12] = assay: In vitro 25% cell growth inhibition by the compound in L1210 cells with 5 mM DFMO addition; assay type: functional; settings: Mus musculus; method in brief: as §1
L1210 [13] = assay: Inhibition of [14C]SPD uptake by the compound in 5 min initial rate transport assay in L1210 cells; assay type: functional, cell-based, Mus musculus
CHO-MG [14] = assay: Cellular uptake of conjugates in CHO-MG cells at a concentration of 10 uM (+/-15% SEM); assay type: functional, cell-based; settings: Cricetulus griseus; method in brief: as §5
CHO [15] = assay: Cellular uptake of conjugates in CHO cells at a concentration of 10 uM (+/-15% SEM); assay type: functional, cell-based; settings: Cricetulus griseus; method in brief: as §5
L1210 [16] = assay: Cellular uptake of conjugates in L1210 cells (control) at a concentration of 2 uM (+/-15% SEM); assay type: functional, cell-based; settings: Mus musculus; method in brief: as §3
CHO [17] = assay: In vitro 25% cell growth inhibition by the compound in CHO cells; assay type: functional; settings: Cricetulus griseus; method in brief: as §2
L1210 [18] = assay: Cellular uptake of conjugates in L1210 cells in presence of 500 uM SPD at a concentration of 1 uM (+/-15% SEM); assay type: functional, cell-based; settings: Mus musculus
Method in brief: (§7)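 Same as the L1210 uptake assay: seeded at 2 × 10^5 cells/mL, conjugate plus 500 μM spermidine added together at seeding, 24 h exposure. Extraction in HClO4/NaCl, fluorimetric quantitation, normalized to protein. Mean of three determinations (±15%).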

CHO-MG [19] = assay: In vitro 50% cell growth inhibition by the compound in CHO-MG cells with 5 mM DFMO addition; assay type: functional, cell-based; settings: Cricetulus griseus
Method in brief: (§8)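 CHO or CHO-MG cells were plated at 2 × 10^3 cells/mL and incubated overnight. Conjugates and 5 mM DFMO were then added together, with 2 mM aminoguanidine present, for 48 h. MTT absorbance at 540 nm was expressed relative to DFMO-treated controls. The value is the concentration inhibiting growth 25% or 50%.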

CHO-MG [20] = assay: In vitro 25% cell growth inhibition by the compound in CHO-MG cells with 5 mM DFMO addition; assay type: functional; settings: Cricetulus griseus; method in brief: as §8
CHO [21] = assay: Cellular uptake of conjugates in CHO cells at a concentration of 0.5 uM (+/-15% SEM); assay type: functional, cell-based; settings: Cricetulus griseus; method in brief: as §5
CHO [22] = assay: In vitro 25% cell growth inhibition by the compound in CHO cells with 5 mM DFMO addition; assay type: functional; settings: Cricetulus griseus; method in brief: as §8
CHO [23] = assay: In vitro 50% cell growth inhibition by the co mpound in CHO cells with 5 mM DFMO addition; assay type: functional, cell-based; settings: Cricetulus griseus; method in brief: as §8
L1210 [24] = assay: Cellular uptake of conjugates in L1210 cells pretreated with 5 mM DFMO at a concentration of 1 uM (+/-15% SEM); assay type: functional, cell-based; settings: Mus musculus; method in brief: as §4
L1210 [25] = assay: Cellular uptake of conjugates in L1210 cells pretreated with 5 mM DFMO at a concentration of 2 uM (+/-15% SEM); assay type: functional, cell-based; settings: Mus musculus; method in brief: as §4
L1210 [26] = assay: Cellular uptake of conjugates in L1210 cells in presence of 500 uM SPD at a concentration of 2 uM (+/-15% SEM); assay type: functional, cell-based; settings: Mus musculus; method in brief: as §7
L1210 [27] = assay: Cellular uptake of conjugates in L1210 cells (control) at a concentration of 1 uM (+/-15% SEM); assay type: functional, cell-based; settings: Mus musculus; method in brief: as §3
L1210 [28] = assay: Cellular uptake of conjugates in L1210 cells in presence of 500 uM SPD at a concentration of 0.5 uM (+/-15% SEM); assay type: functional, cell-based; settings: Mus musculus; method in brief: as §7
[29] = Ratio of cellular uptake in CHO cells to that of CHO-MG cells.; assay type: functional
CHO-MG [30] = assay: In vitro 25% cell growth inhibition by the compound in CHO-MG cells; assay type: functional, Cricetulus griseus; method in brief: as §2
CHO-MG [31] = assay: Cellular uptake of conjugates in CHO-MG cells at a concentration of 0.5 uM (+/-15% SEM); assay type: functional, cell-based; settings: Cricetulus griseus; method in brief: as §5
L1210 [32] = assay: Cellular uptake of conjugates in L1210 cells pretreated with 5 mM DFMO at a concentration of 0.5 uM (+/-15% SEM); assay type: functional, cell-based; settings: Mus musculus; method in brief: as §4
L1210 [33] = assay: Cellular uptake of conjugates in L1210 cells (control) at a concentration of 0.5 uM (+/-15% SEM); assay type: functional, cell-based; settings: Mus musculus; method in brief: as §3
CHO-MG [34] = assay: Cellular uptake of conjugates in CHO-MG cells at a concentration of 2 uM (+/-15% SEM); assay type: functional, cell-based; settings: Cricetulus griseus; method in brief: as §5
L1210 [35] = assay: Cellular uptake of conjugates in L1210 cells in presence of 500 uM SPD at a concentration of 10 uM (+/-15% SEM); assay type: functional, cell-based; settings: Mus musculus; method in brief: as §7
[36] = Ratio of cellular uptake in CHO cells to that of CHO-MG cells 2 uM; assay type: functional
CHO [37] = assay: Cellular uptake of conjugates in CHO cells at a concentration of 2 uM (+/-15% SEM); assay type: functional, cell-based; settings: Cricetulus griseus; method in brief: as §5

pIC50 (L1210 [1]) | pIC50 (L1210 [8]) | SMILES | Concentration for 50% ethidium displacement from DNA (C50) (Nucleic Acid) [nM] | pIC50 (CHO-MG [2]) | Uptake (nM (mg of protein)-1) (L1210 [3]) | Uptake (nM (mg of protein)-1) (L1210 [5]) | Ratio [6] | pIC50 (CHO [9]) | IC25 (L1210 [10]) [µM] | IC25 (L1210 [12]) [µM] | pKi (L1210 [13]) | Uptake (nM (mg of protein)-1) (CHO-MG [14]) | Uptake (nM (mg of protein)-1) (CHO [15]) | Uptake (nM (mg of protein)-1) (L1210 [16]) | IC25 (CHO [17]) [µM] | pIC50 (CHO-MG [19]) | IC25 (CHO-MG [20]) [µM] | Uptake (nM (mg of protein)-1) (CHO [21]) | IC25 (CHO [22]) [µM] | Uptake (nM (mg of protein)-1) (L1210 [25]) | other results
5.66 | 4.74 | Cl.NCCCNCCCCNCCCNCCCCNC(=O)c1c2ccccc2nc2ccccc12 | 120 | 4.68 | 0.561 | 0.85 | 1.1 | 4.77 | 10 | 0.16 | 7.08 | 0.172 | 0.183 |  |  |  |  |  |  |  | Ratio [4]: 1.4; Uptake (nM (mg of protein)-1) (CHO [7]): 0.018; Uptake (nM (mg of protein)-1) (CHO-MG [11]): 0.013
6.05 | 5.55 | Cl.NCCCNCCCCNCCCNCCCNc1c2ccccc2nc2ccccc12 | 110 | 5.21 |  |  |  | 5.64 | 1.4 | 0.14 | 6.89 |  |  | 0.717 | 0.9 | 5.14 | 2.5 | 0.167 | 0.32 | 1.58 | Uptake (nM (mg of protein)-1) (L1210 [18]): 0.188; pIC50 (CHO [23]): 5.89; Uptake (nM (mg of protein)-1) (L1210 [24]): 0.728; Uptake (nM (mg of protein)-1) (L1210 [26]): 0.553; Uptake (nM (mg of protein)-1) (L1210 [27]): 0.307; Uptake (nM (mg of protein)-1) (L1210 [28]): 0.053; Ratio [29]: 3.1; IC25 (CHO-MG [30]; Cricetulus griseus, CHO-MG, read-out: IC25): 1.8 µM; Uptake (nM (mg of protein)-1) (CHO-MG [31]): 0.054; Uptake (nM (mg of protein)-1) (L1210 [32]): 0.496; Uptake (nM (mg of protein)-1) (L1210 [33]): 0.186
6.15 | 5.85 | Cl.NCCCNCCCCNCCCNCCCCCNc1c2ccccc2nc2ccccc12 | 110 | 5.40 |  |  |  | 6.00 | 0.4 | 0.2 | 6.87 |  |  | 0.51 |  |  |  | 0.21 |  | 1.06 | Ratio [29]: 3.4; Uptake (nM (mg of protein)-1) (CHO-MG [31]): 0.061
5.18 | 4.39 | Cl.NCCCNCCCCNCCCNCCCCCNC(=O)c1c2ccccc2nc2ccccc12 | 120 | 4.51 | 0.279 | 0.631 | 1.1 | 4.60 | 22 | 0.1 | 7.01 | 0.112 | 0.125 | 0.064 | 10.8 | 4.64 | 6 |  | 0.025 | 0.217 | Uptake (nM (mg of protein)-1) (CHO-MG [34]): 0.032; pIC50 (CHO [23]): 5.70; Uptake (nM (mg of protein)-1) (L1210 [26]): 0.049; Uptake (nM (mg of protein)-1) (L1210 [28]): 0.016; Uptake (nM (mg of protein)-1) (L1210 [35]): 0.262; Ratio [36]: 1.1; IC25 (CHO-MG [30]): 10.5 µM; Uptake (nM (mg of protein)-1) (CHO [37]): 0.034; Uptake (nM (mg of protein)-1) (L1210 [32]): 0.113; Uptake (nM (mg of protein)-1) (L1210 [33]): 0.033
